Results from ChEMBL document CHEMBL1799919, “Design, synthesis, biological evaluation, and structure-activity relationships of substituted phenyl 4-(2-oxoimidazolidin-1-yl)benzenesulfonates as new tubulin inhibitors mimicking combretastatin A-4” (J Med Chem, 2011).
Activity calls are given as the source filed them. The calls are words filed in the database; no cut-off is given here.

How the values were obtained:
CCRF-CEM = experiment: Antiproliferative activity against human CEM cells after 48 hrs by sulforhodamine B assay; assay type: functional, cell-based
HT-29 = experiment: Antiproliferative activity against human HT-29 cells after 48 hrs by sulforhodamine B assay; assay type: functional, cell-based; conditions: HT-29, 48 h
[1] = Antiproliferative activity against multidrug-resistant human CEM/VLB cells after 48 hrs by sulforhodamine B assay; assay type: functional
M21 [2] = experiment: Antiproliferative activity against human M21 cells after 48 hrs by sulforhodamine B assay; assay type: functional, cell-based; conditions: M21, 48 h
DU-145 = experiment: Antiproliferative activity against human DU145 cells after 48 hrs by sulforhodamine B assay; assay type: functional, cell-based; conditions: DU-145, 48 h
[3] = Toxicity against fertilized chicken embryo assessed as mortality at 1 ug per egg, iv by CAM assay; assay type: organism-based, Gallus gallus; conditions: in vivo, read-out: Activity
Summary of the method: (§1)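 Fertilized chicken eggs incubated 10 days with automatic turning, then static. HT-1080 cells (3.5 × 10^5 cells/egg) grafted onto exposed CAM. On day 11, drug in DMSO diluted into cremophor/ethanol/PBS (6.25/6.25/87.5 v/v) excipient, DMSO below 0.5%, 100 μL injected iv into 10-12 eggs. Eggs incubated to day 17, dead embryos counted. Untreated eggs used for normalization. Two independent experiments, at least 10 eggs each.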

CHO-TAX 5-6 [4] = experiment: Resistant ratio of IC50 for paclitaxel-resistant CHO-TAX 5-6 cells to IC50 for CHO cells; assay type: functional, Cricetulus griseus
Summary of the method: (§2)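 Ratio of the IC50 in the resistant line (CEM-VLB, CHO-TAX 5-6 or CHO-VV 3-2) to the IC50 in its parental line (CEM or CHO).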

M21 [5] = experiment: Cell cycle arrest in human M21 cells assessed as accumulation at G2/M phase at 5 times IC50 after 24 hrs using propidium iodide staining by flow cytometric analysis (reference value: 9%); assay type: functional
SK-OV-3 = experiment: Antiproliferative activity against human SKOV3 cells after 48 hrs by sulforhodamine B assay; assay type: functional, cell-based; conditions: SK-OV-3, 48 h
L1210 = experiment: Antiproliferative activity against mouse L1210 cells after 48 hrs by sulforhodamine B assay; assay type: functional, cell-based; conditions: L1210, 48 h
MDA-MB-231 [6] = experiment: Antiproliferative activity against human MDA-MB-231 cells after 48 hrs by sulforhodamine B assay; assay type: functional, cell-based; conditions: MDA-MB-231, 48 h
MCF7 = experiment: Antiproliferative activity against human MCF7 cells after 48 hrs by sulforhodamine B assay; assay type: functional, cell-based; conditions: MCF7, 48 h
[7] = Antiproliferative activity against mouse P388D1 cells after 48 hrs by sulforhodamine B assay; assay type: functional, cell-based; conditions: P388D1, 48 h
K562 = experiment: Antiproliferative activity against human K562 cells after 48 hrs by sulforhodamine B assay; assay type: functional, cell-based; conditions: K562, 48 h
CHO-VV 3-2 = experiment: Antiproliferative activity against colchicine- and vinblastine-resistant CHO-VV 3-2 cells after 48 hrs by sulforhodamine B assay; conditions: Cricetulus griseus, CHO-VV 3-2, 48 h
M21 [8] = experiment: Disruption of cytoskeleton microtubule structure of human M21 cells at 5 times IC50 after 16 hrs by indirect immunofluorescence assay; assay type: functional, cell-based
Summary of the method: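 Fixed in 3.7% formaldehyde, permeabilized with saponin, and stained with anti-β-tubulin (TUB 2.1), Alexa-488 secondary and DAPI. Microtubule structure scored by fluorescence microscopy.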

[9] = Antiproliferative activity against mouse B16F0 cells after 48 hrs by sulforhodamine B assay; assay type: functional, cell-based; conditions: B16F0, 48 h
CHO-TAX 5-6 [10] = experiment: Antiproliferative activity against paclitaxel-resistant CHO-TAX 5-6 cells after 48 hrs by sulforhodamine B assay; assay type: functional, cell-based; conditions: Cricetulus griseus, CHO-TAX 5-6, 48 h
M21 [11] = experiment: Cell cycle arrest in human M21 cells assessed as accumulation at S phase at 5 times IC50 after 24 hrs using propidium iodide staining by flow cytometric analysis (reference value: 30%); assay type: functional
MDA-MB-231 [12] = experiment: Displacement of N,N'-ethylenebis(iodoacetamide) from colchicine-binding site of beta-tubulin in human MDA-MB-231 cells at 1000 times IC50 preincubated for after 2 hrs before N,N'-ethylenebis(iodoacetamide) addition measured after 1.5 hrs by chemiluminescence assay; assay type: cell-based
Summary of the method: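 EBI (100 μM final) added for 1.5 h at 37 °C; controls received 0.5% DMSO. Lysates (20 μg protein) run on 10% SDS-PAGE and blotted with anti-β-tubulin (TUB 2.1). β-tubulin–EBI adduct band detected by ECL.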

CHO = experiment: Antiproliferative activity against CHO cells after 48 hrs by sulforhodamine B assay; assay type: functional, cell-based; conditions: Cricetulus griseus
HT-1080 [13] = experiment: Antiproliferative activity against human HT1080 cells after 48 hrs by sulforhodamine B assay; assay type: functional, cell-based; conditions: HT-1080, 48 h
M21 [14] = experiment: Cell cycle arrest in human M21 cells assessed as accumulation at G0/G1 phase at 5 times IC50 after 24 hrs using propidium iodide staining by flow cytometric analysis (reference value: 61%); assay type: functional
CEM-VLB = experiment: Resistant ratio of IC50 for multidrug-resistant human CEM-VLB cells to IC50 for human CEM cells; assay type: functional; summary of the method: as §2
HT-1080 [15] = experiment: Antivasculogenic activity against human HT1080 cells xenografted in chicken chorioallantoic membrane assessed as inhibition of tumor growth at 1 ug per egg, iv measured on day 14 by CAM assay; assay type: functional; parameters: scale not given: the % may be the effect or the level left
HT-1080 [16] = experiment: Antivasculogenic activity against human HT1080 cells xenografted in chicken chorioallantoic membrane assessed as inhibition of tumor growth at 3 ug per egg, iv measured on day 14 by CAM assay; assay type: functional; parameters: scale not given: the % may be the effect or the level left
[17] = Toxicity against fertilized chicken embryo assessed as mortality at 3 ug per egg, iv by CAM assay; assay type: organism-based, Gallus gallus; conditions: in vivo, read-out: Activity; summary of the method: as §1
HT-1080 [18] = experiment: Antivasculogenic activity against human HT1080 cells xenografted in chicken chorioallantoic membrane assessed as inhibition of tumor growth at 10 ug per egg, iv measured on day 14 by CAM assay; assay type: functional; parameters: scale not given: the % may be the effect or the level left
[19] = Toxicity against fertilized chicken embryo assessed as mortality at 10 ug per egg, iv by CAM assay; assay type: organism-based, Gallus gallus; conditions: in vivo; summary of the method: as §1

Row | Structure (SMILES) | IC50 (CCRF-CEM) [nM] | IC50 (HT-29) [nM] | IC50 [1] [nM] | IC50 (M21 [2]) [nM] | IC50 (DU-145) [nM] | Ratio IC50 (CHO-TAX 5-6 [4]) | Activity (M21 [5]) [%] | IC50 (SK-OV-3) [nM] | IC50 (L1210) [nM] | IC50 (MDA-MB-231 [6]) [nM] | IC50 (MCF7) [nM] | IC50 [7] [nM] | IC50 (K562) [nM] | IC50 (CHO-VV 3-2) [nM] | Activity (M21 [8]) | IC50 [9] [nM] | IC50 (CHO-TAX 5-6 [10]) [nM] | Activity (M21 [11]) [%] | inhibition (MDA-MB-231 [12]) | Activity (M21 [14]) [%] | further results
1 | COc1cc(OS(=O)(=O)c2ccc(N3CCNC3=O)cc2)cc(OC)c1OC | 7.1 | 4 | 9.5 | 4 | 8.5 | 0.41 | 98 | 6.1 | 5.4 | 9.4 | 5 | 2.7 | 2.5 | 8.2 | Active | 9.2 | 3 | 1 | Active | 1 | mortality [3]: 8%; IC50 (CHO): 7.4 nM; IC50 (HT-1080 [13]): 5.9 nM; Ratio IC50 (CEM-VLB): 1.3; Activity (HT-1080 [15]): 39%
2 | COc1ccc(/C=C\c2cc(OC)c(OC)c(OC)c2)cc1O [COMBRETASTATIN A4] | – | 61 | – | 4.3 | – | – | 98 | – | – | – | 5.6 | – | – | – | Active | – | – | 0 | Active | 2 | mortality [3]: 18%; Activity (HT-1080 [16]): 45%; mortality [17]: 41%; Activity (HT-1080 [15]): 48%
3 | O=C1NCCN1c1ccc(S(=O)(=O)Oc2c(F)cccc2F)cc1 | 68 | 29 | 87 | 15 | 170 | 0.52 | 62 | 72 | 67 | 100 | 32 | 76 | 65 | 74 | Active | 91 | 38 | 33 | Active | 5 | Activity (HT-1080 [16]): Active; mortality [17]: 13%; IC50 (CHO): 73 nM; IC50 (HT-1080 [13]): 65 nM; Ratio IC50 (CEM-VLB): 1.3
4 | Cc1ccc(C)c(OS(=O)(=O)c2ccc(N3CCNC3=O)cc2)c1 | 19 | 10 | 23 | 8.5 | 57 | 0.78 | 77 | 29 | 21 | 69 | 14 | 19 | 18 | 21 | Active | 49 | 14 | 20 | Active | 3 | Activity (HT-1080 [16]): Active; mortality [17]: 13%; IC50 (CHO): 18 nM; IC50 (HT-1080 [13]): 24 nM; Ratio IC50 (CEM-VLB): 1.2
5 | COc1cc(OC)cc(OS(=O)(=O)c2ccc(N3CCNC3=O)cc2)c1 | 7.1 | 8 | 9.2 | 4.3 | 25 | 0.71 | 75 | 6.8 | 6.4 | 14 | 10 | 7.8 | 7.5 | 15 | Active | 25 | 5.2 | 24 | Active | 1 | Activity (HT-1080 [16]): 56%; mortality [17]: 10%; IC50 (CHO): 7.3 nM; IC50 (HT-1080 [13]): 8.2 nM; Ratio IC50 (CEM-VLB): 1.3
6 | COc1ccc(OS(=O)(=O)c2ccc(N3CCNC3=O)cc2)cc1 | 250 | 130 | 320 | 98 | 650 | 0.83 | 95 | 320 | 250 | 760 | 160 | 260 | 240 | 250 | Active | 510 | 200 | 5 | Active | 0 | Activity (HT-1080 [18]): 13%; Activity [19]: Active; IC50 (CHO): 240 nM; IC50 (HT-1080 [13]): 240 nM; Ratio IC50 (CEM-VLB): 1.3
